Source: PubChem BioAssay
NPY1 pot ag – human NPY-Y1 potentiation or agonism, primary screen. 220,000 tested, 0.37% active. NPY-Y1 expressing cells, potentiator/agonist activation. P25929. AID 1304. activation, % at 3.6 µM; in the data active = activation above about 33%, passing the limit was not always enough;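 also: cells stimulated with NPY at EC10 then isoproterenol at EC100; 0% = low agonist plus stimulus and 100% = saturating agonist plus stimulus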
S1P4 antag – antagonists of human S1P4 receptor; O95977; S1P4-expressing cells, antagonist mode, reporter read-out; inhibition, % at 4.98 µM; 220,000 tested, 0.26% active; AID 1510; in the data active = inhibition above about 29%;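 also: 0% = wells stimulated with agonist and 100% = vehicle wells without agonist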
NPY-Y1 antag – blocks the human neuropeptide Y Y1 receptor. P25929. HEK293-CNG Y1 cells, membrane potential fluorescence; NPY at EC95, then isoproterenol. inhibition, % at 3.6 µM. 200,000 tested, 1% active;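 active = inhibition above the campaign mean inhibition of all tested compounds plus 3 SD, cut at about 20% in these data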;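 also: 0% = DMSO wells given NPY plus isoproterenol and 100% = isoproterenol alone without NPY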
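Benchmarks – high control isoproterenol alone, low control NPY with isoproterenol · Material – HEK293 Y1/CNG channel cell line · Times – dye 3 h, compound 60 min room temperature, stimulation 45 min · Probe or stimulus – NPY (25 nM), isoproterenol (1 µM), Ro 20-1724 (25 µM) · Evaluation – % inhibition of NPY effect · Signal – fluorescence, membrane potential probe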
S1P4 agonist – agonists of human S1P4 receptor | O95977 | S1P4-expressing cell line, agonist reporter assay | activation, % at 4.98 µM | 220,000 tested, 0.35% active; in the data active = activation above about 11%;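 also: 0% = DMSO vehicle and 100% = reference agonist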
NPY-Y2 antag – NPY-Y2 (human) receptor antagonism. AID 793. 140,000 tested, 0.99% active. P49146. NPY-Y2 expressing cells, antagonist mode. inhibition, % at 2.7 µM; in the data active = inhibition above about 17%;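 also: 0% = vehicle with agonist challenge and 100% = reference antagonist with challenge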
Target sequence (P49146 whole entry, looked up): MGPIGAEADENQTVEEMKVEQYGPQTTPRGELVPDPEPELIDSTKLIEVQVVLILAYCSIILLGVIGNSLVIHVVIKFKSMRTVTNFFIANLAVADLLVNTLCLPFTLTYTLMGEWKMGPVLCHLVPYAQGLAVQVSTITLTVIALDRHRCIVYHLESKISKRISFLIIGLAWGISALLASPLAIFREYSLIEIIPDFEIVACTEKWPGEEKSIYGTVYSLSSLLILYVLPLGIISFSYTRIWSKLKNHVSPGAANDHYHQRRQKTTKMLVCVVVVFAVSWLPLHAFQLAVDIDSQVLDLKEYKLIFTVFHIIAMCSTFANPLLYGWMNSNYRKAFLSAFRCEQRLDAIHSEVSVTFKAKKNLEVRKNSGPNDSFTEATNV
NPY-Y2 PAM-ag – potentiators or agonists of human neuropeptide Y receptor Y2. 220,000 tested, 0.45% active. P49146. cells expressing NPY-Y2, potentiator/agonist read-out. AID 1359. activation, % at 3.6 µM; in the data active = activation above about 27%;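 also: cells stimulated with NPY near EC25 plus isoproterenol at EC100; 0% = vehicle plus submaximal agonist and 100% = vehicle plus saturating agonist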
S1P4 antag cf – confirmation of human S1P4 receptor antagonists. shares compounds with S1P4 antag. S1P4-expressing cell line, antagonist mode, reporter read-out. inhibition, % at 4.98 µM. 520 tested, 71% active. AID 1524; in the data active = inhibition above about 30%
S1P1 antagonist – blocks human S1P1, counter-screen for S1P4 antagonists; shares compounds with S1P4 antag; cell-based S1P1 antagonist counterscreen, inhibition; inhibition, % at 4.98 µM; 520 tested, 37% active; in the data active = inhibition above about 40%;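 also: receptor stimulated with S1P near its EC80; 0% = agonist stimulated wells and 100% = vehicle only wells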
An asterisk follows results filed as active; . = no result shown. Only some compounds are listed: those with a hit (about 2.4% of all), similar ones and a draw of the others.

SMILES	NPY1 pot ag	S1P4 antag	NPY-Y1 antag	S1P4 agonist	NPY-Y2 antag	NPY-Y2 PAM-ag	S1P4 antag cf	S1P1 antagonist
CCc1nc(Nc2ccc3c(c2)OCO3)c2oc3ccccc3c2n1	-20.6	6.5	2.5	0.2	2.4	10.0	.	.
Cc1ccc(Cn2cccc2/C=N/NC(=S)Nc2ccc(C)cc2)cc1	-16.2	-1.0	-3.8	-0.4	.	5.8	.	.
O=C(NC(Cc1ccccc1)C(=O)O)/C(=C/c1ccccc1)NC(=O)c1ccccc1 (configuration not stated)	-16.3	45.0*	3.0	1.0	0.8	7.5	16.2	2.1
O=C(CCSc1ccccc1)NC1CCCCCC1	1.5	43.3*	11.3	-0.3	.	-4.8	3.1	26.4
CCC(NC(=O)Nc1nnc(C(F)(F)F)s1)(C(F)(F)F)C(F)(F)F	-44.1	37.7*	38.4*	-0.3	24.9*	25.1	51.2*	7.0
O=S(=O)(O)c1nc2ccccc2n1Cc1cccc2ccccc12	-3.3	0.2	.	-1.3	.	-9.8	.	.
CCOc1ccc(C(=O)Nc2cc(-c3nc4ccccc4[nH]3)ccc2Cl)cc1[N+](=O)[O-]	-57.4	-12.7	2.1	1.3	3.8	-3.0	.	.
c1cnc(Oc2ccc(-c3nnco3)cc2)cn1	-1.6	36.9*	2.4	0.7	-4.1	-7.4	4.1	26.8
CC(=O)c1cccc(NC(=O)/C(=C\c2ccco2)NC(=O)c2cccs2)c1	0.2	-8.6	4.5	0.0	0.5	-9.4	.	.
COc1ccc(COC(=O)NNC(=O)c2ccccc2Cl)cc1	-15.0	-1.6	0.3	1.8	1.8	7.0	.	.
CCOC(=O)C1C(c2ccc(O)c(OC)c2)NC(=S)NC1(O)C(F)(F)F (configuration not stated)	-13.2	-5.4	4.1	1.2	4.5	7.2	.	.
CNC1=C([N+](=O)[O-])CC([N+](=O)[O-])=C(N2CCNCC2)N1C	3.1	35.1*	6.4	-0.3	.	-13.6	-1.5	1.6
COc1ccc(/C=N/NC(=O)Cc2cc(OC)c(OC)cc2[N+](=O)[O-])cc1	-0.8	-13.7	-2.7	0.8	2.7	3.2	.	.
COCCCNC(=O)/C=C1\Sc2ccccc2N(Cc2ccccc2F)C1=O	26.2	65.5*	-0.4	0.2	.	22.4	0.2	13.3
CC(/C=C(\NC(=O)c1ccccc1)C(=O)N=Nc1c(O)[nH]c2ccc(C)cc12)=C\c1ccccc1	21.3	35.4*	6.3	-3.7	1.3	12.1	17.9	21.8
CCCCNc1ccc2c3c(cccc13)C(=O)N(CCCC)C2=O	-6.8	45.1*	.	0.2	.	2.4	67.4*	97.8*
N#Cc1nc(-c2ccco2)oc1N1CCOCC1	3.0	11.0	3.7	0.2	0.0	-22.2	.	.
COc1nc(Cl)cn(-c2ccc(C)cc2)c1=O	-21.8	-4.7	-2.9	0.3	0.8	-11.3	.	.
N#Cc1cc(Oc2cccc3cccnc23)c(-n2nnc3ccccc32)cc1C#N	-1.8	33.6*	-8.2	7.4	5.9	-1.9	11.7	-19.7
Cc1cccc(C)c1NC(=O)COC(=O)c1nonc1N	9.5	29.3*	6.8	0.6	1.3	8.1	-7.2	9.5
CCN1CCN(c2ccc(NC(=O)c3ccc([N+](=O)[O-])o3)cc2Cl)CC1	-6.5	85.9*	-3.6	-2.9	.	-3.6	74.7*	67.2*
CC1=NNC(=O)/C1=C\c1cn(-c2ccccc2)nc1-c1ccc(F)cc1	1.9	29.7*	-5.8	-0.8	.	-5.0	109.6*	17.7
CN(C)c1ccc(CNC23CC4CC(CC(C4)C2)C3)cc1	33.8	-19.9	1.9	1.0	1.6	19.1	.	.
O=C(Cn1cnc2ccccc2c1=O)Nc1nnc(SCc2ccc(Cl)cc2)s1	-17.2	-12.7	.	-0.2	.	-2.2	.	.
CCOC(=O)COc1ccc(C(=O)Nc2cccc(Cl)c2C)cc1	23.3	32.5*	-1.2	1.3	.	2.5	0.7	-2.8
SMILES	NPY1 pot ag	S1P4 antag	NPY-Y1 antag	S1P4 agonist	NPY-Y2 antag	NPY-Y2 PAM-ag	S1P4 antag cf	S1P1 antagonist
Cc1ccc(-n2nc(C)cc2Nc2ncc(Cl)cc2Cl)cc1	-12.4	-19.6	10.8	2.7	2.7	-3.9	.	.
O=C(NCc1cccnc1)C(=O)N/N=C/c1ccc([N+](=O)[O-])cc1	-3.1	29.9*	-0.3	0.7	.	11.4	10.4	3.8
O=C(Nc1nnc(-c2cccs2)o1)c1cccc(Oc2ccccc2)c1	-6.5	32.2*	6.8	2.2	4.2	-24.1	98.5*	94.2*
CC(=O)N(C1=C(Cl)C(=O)c2ccccc2C1=O)C1CCCCC1	-5.6	51.6*	.	0.8	.	-38.6	115.2*	61.0*
CCOC(=O)c1c(NC(=O)OC)sc(C(=O)N(C)C)c1C	0.9	44.2*	0.3	2.5	0.7	11.5	-0.5	-2.8
Cc1ccccc1CS(=O)(=O)c1nnc([C@H](Cc2ccccc2)NC(=O)OC(C)(C)C)o1	6.5	71.1*	-0.8	-1.7	-0.3	7.8	108.3*	34.1
N#CC1=C(N)SC(N)=C(C#N)C1CCC1CCCCC1	3.7	-17.2	2.4	0.7	10.4	-11.3	.	.
CCS(=O)(=O)N1CCC(C(=O)NCCCN2CCCC2)CC1	-13.7	32.3*	1.1	-1.3	0.7	-8.4	12.3	14.8
CCOC(=O)C1(Cc2ccccc2)CCN(Cc2cccc(OC)c2O)CC1	-6.9	-12.0	10.1	1.9	.	-28.7	.	.
Cc1ccc(N2C(=O)CC(Sc3ccccc3C(=O)O)C2=O)cc1 (configuration not stated)	-3.5	-12.6	8.7	1.0	-1.3	8.2	.	.
Cc1c(C)c2cc(Cl)c(O)c(CN3CCCC(C)C3)c2oc1=O (configuration not stated)	-5.0	-18.4	1.7	1.9	6.7	2.0	.	.
O=C(CN(Cc1ccc(F)cc1)C(=O)c1ccco1)NCc1ccc(F)cc1	1.7	-13.8	6.8	-0.2	7.3	-5.9	.	.
CCOC(=O)C1(Cc2ccccc2)CCN(Cc2cn(CC(=O)OC)c3ccccc23)CC1	-22.0	29.6*	13.1	0.6	.	-27.6	5.1	15.6
Cc1cccc(CSc2cccc3cccnc23)c1	-13.3	38.6*	9.8	-1.6	3.8	-16.6	95.6*	64.7*
O=C(N/N=C/C=C/c1ccccc1)NC1CCCCC1	-8.8	6.8	11.4	1.6	.	-9.6	.	.
CCOc1cc(/C=N/N2CCOCC2)ccc1OCc1ccc(C(=O)OC)o1	-9.7	-15.3	2.1	0.5	.	6.3	.	.
CC(=O)N1/C(=C/c2ccc(N(C)C)cc2)C(=O)c2ccccc21	-1.8	30.3*	18.5	-3.9	.	-16.4	91.3*	91.5*
Cc1cc(C(=O)OC(C(=O)Nc2ccc(C)c(Cl)c2)c2ccccc2)c(C)o1 (configuration not stated)	-11.2	1.2	12.3	0.4	2.5	-7.8	.	.
CCC(C)[C@@H](NC(=O)OC(C)(C)C)c1nnc(S(=O)(=O)Cc2cccc(C)c2)o1 (some centres not stated)	0.6	76.4*	-4.0	-4.4	0.3	-8.3	108.9*	31.2
